Screens from PubChem.
An excerpt weighted towards active compounds, which were near 2.3% of everything screened.
TRPC4 act – activators of mouse TRPC4 channel | HEK293 TRPC4beta/mu-opioid, Fluo4 calcium fluorescence; stronger effect = higher value | B-score at 10 µM | hit rate 0.49% among 310,000 | AID 2237;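 active = B-score above 5 SD of library B-scores, and initial fluorescence ratio not above library mean plus 5 SD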;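 also: positive B-score marks a calcium rise read as TRPC4 activation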
Target sequence (Q9QUQ5 whole entry, looked up): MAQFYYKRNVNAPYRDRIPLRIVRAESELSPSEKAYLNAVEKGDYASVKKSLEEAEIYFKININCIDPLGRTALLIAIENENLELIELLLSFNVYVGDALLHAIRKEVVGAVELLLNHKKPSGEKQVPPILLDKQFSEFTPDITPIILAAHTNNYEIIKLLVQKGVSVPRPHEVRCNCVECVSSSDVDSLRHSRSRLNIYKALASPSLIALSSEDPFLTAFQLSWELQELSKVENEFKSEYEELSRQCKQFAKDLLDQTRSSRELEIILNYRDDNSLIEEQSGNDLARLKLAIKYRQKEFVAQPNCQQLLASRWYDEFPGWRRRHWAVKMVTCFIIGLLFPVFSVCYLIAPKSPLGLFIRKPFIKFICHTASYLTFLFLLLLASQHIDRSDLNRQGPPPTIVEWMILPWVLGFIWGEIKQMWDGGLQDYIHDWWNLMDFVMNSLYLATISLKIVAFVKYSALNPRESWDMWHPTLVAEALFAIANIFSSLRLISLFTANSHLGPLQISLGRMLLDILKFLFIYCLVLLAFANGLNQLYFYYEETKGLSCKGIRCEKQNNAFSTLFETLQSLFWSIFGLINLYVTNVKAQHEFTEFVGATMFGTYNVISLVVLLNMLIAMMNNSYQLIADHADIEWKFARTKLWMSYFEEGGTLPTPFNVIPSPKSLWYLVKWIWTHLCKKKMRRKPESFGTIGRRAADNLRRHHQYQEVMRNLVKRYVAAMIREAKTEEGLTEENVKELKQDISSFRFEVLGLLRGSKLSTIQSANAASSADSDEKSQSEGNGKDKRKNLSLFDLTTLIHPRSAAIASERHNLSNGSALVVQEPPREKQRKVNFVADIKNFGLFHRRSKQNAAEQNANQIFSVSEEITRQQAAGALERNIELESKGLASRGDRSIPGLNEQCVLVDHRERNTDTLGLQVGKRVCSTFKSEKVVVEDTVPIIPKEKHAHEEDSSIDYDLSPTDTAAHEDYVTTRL
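System – HEK293 cells stably co-expressing mouse TRPC4beta and mu-opioid receptor · Signal – Fluo4 calcium-sensitive dye fluorescence, kinetic, 1 Hz baseline · Benchmarks – buffer (low) and maximal DAMGO (high) · Read-out – B score of integrated fluorescence ratio per well · Incubation – dye loading 45 min room temperature, 110 s kinetic read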
TRPC6 activator – mouse TRPC6 channel activation. hit rate 0.13% among 310,000. HEK293-TRPC6 membrane potential dye fluorescence; stronger effect = higher value. B-score at 10 µM. Q61143. AID 2550;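 active = B-score of the integrated fluorescence ratio above library mean plus 3 SD, and starting fluorescence ratio within library mean plus 5 SD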;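 also: higher score means more depolarization so channel activation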
TRPC6 inhibitor – mouse TRPC6 channel inhibition. hit rate 1.1% among 310,000. HEK293-TRPC6, membrane potential dye, ACh-evoked depolarization; stronger effect = lower value. AID 2553. B-score at 10 µM;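 active = B-score under library mean minus 3 SD, initial fluorescence not abnormally high, positive integrated signal ratio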;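 also: B-score derived from integrated fluorescence ratio over the kinetic read; more negative B-score means stronger inhibition of depolarization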
TRPC4 block – TRPC4 (mouse) channel inhibition; Q9QUQ5; HEK293 TRPC4beta/mu-opioid, DAMGO-evoked Fluo4 calcium flux; stronger effect = lower value; B-score at 10 µM; hit rate 0.39% among 300,000; AID 2247;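 active = B-score over 3 SD under the library average, no early fluorescence shift, positive overall ratio signal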
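Material: HEK293 cells with stable TRPC4beta plus mu-opioid receptor expression; probe or stimulus: DAMGO in two steps, submaximal then maximal; technique: Fluo4 calcium fluorescence by kinetic imaging, 5 s 1 Hz baseline; measure: integrated fluorescence ratio relative to baseline, converted to per-well B score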
TRPC4 PAM – allosterically enhances the mouse TRPC4 cation channel; Q9QUQ5; HEK293 TRPC4beta/mu-opioid, DAMGO EC20, Fluo-4 Ca2+ flux; stronger effect = higher value; B-score at 10 µM; hit rate 0.42% among 310,000; AID 2227;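 active = B-score of calcium response area above 5 SD of library B-scores, with initial fluorescence ratio within 5 SD of library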;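 also: B-score of integrated fluorescence ratio over time as area under calcium response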
TRPC4 spec 2 – mouse TRPC4 off-target activity of TRPC6 inhibitors, second screen | AID 2776 | HEK293 TRPC4/MOR, membrane potential dye fluorescence; channel activated by saturating DAMGO dose | inhibition, % at 10 µM | shares compounds with TRPC6 inhibitor | hit rate 42% among 920;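 active = compounds whose fluorescence signal differed from control wells by over 3 SD, either direction, in both duplicate plates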
TRPC4 spec – mouse TRPC4 off-target activity of TRPC6 inhibitors; activity change, negative = inhibition, % at 10 µM; HEK293 TRPC4/mu-opioid, membrane potential fluorescence; shares compounds with TRPC6 inhibitor; hit rate 61% among 920;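 active = rise or fall in signal beyond 3 SD of buffer-only wells in both replicate plates, either sign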;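 also: integrated kinetic ratio of fluorescence range over baseline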
HEK293 MPD ctr 2-1 – second check of TRPC6 inhibitor effects in parental HEK293 cells; shares compounds with TRPC6 inhibitor; parental HEK293 membrane potential dye fluorescence; maximal acetylcholine challenge after compound addition; signal change vs control, % at 10 µM; hit rate 31% among 920;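 active = membrane potential signal moving either way by over 3 SD of the maximum-effect control, in both duplicate plates, meaning non-specific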
HEK293 MPD ctr-1 – counter-screen for TRPC6 inhibitors: effect in parental HEK293 cells; hit rate 60% among 920; shares compounds with TRPC6 inhibitor; membrane potential signal change, % at 10 µM; parental HEK293 membrane potential dye fluorescence;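 active = membrane potential signal shifting up or down by more than 3 SD of buffer-only wells, on both duplicate plates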
HEK293 MPD ctr-2 – counter-screen for TRPC6 modulators: effect in parental HEK293 cells; AID 488924; membrane potential dye fluorescence; membrane potential signal change, % at 10 µM; hit rate 51% among 2,400; shares compounds with TRPC6 inhibitor;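 active = membrane potential signal moves up or down beyond 5 SD from buffer-only wells, on both duplicate plates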
HEK293 MPD ctr 2-2 – second counter-screen for TRPC6 modulators: effect in parental HEK293 cells | shares compounds with TRPC6 inhibitor | membrane potential dye fluorescence; after compound, maximal acetylcholine stimulation | inhibition, % at 10 µM | hit rate 14% among 2,400 | AID 488926;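 active = membrane potential signal drops by more than 5 SD from the mean control signal, in both duplicate plates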;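 also: plate controls were acetylcholine ECmax control wells for no effect and buffer only wells for full effect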
TRPC4/MOR mod – mouse TRPC4 off-target activity of TRPC6 modulators. HEK293 TRPC4/mu-opioid, membrane potential fluorescence. AID 488927. percent change from control (negative = decrease, positive = increase), % at 10 µM. hit rate 69% among 2,400. shares compounds with TRPC6 inhibitor;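 active = membrane potential signal moved up or down beyond 5 SD of buffer control wells, in both duplicate plates, actives on both sides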;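 also: plate controls were assay buffer wells for no effect and DAMGO maximal-effect wells for full effect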
TRPC4 ctr inh 2 – second selectivity test of TRPC6 modulators against mouse TRPC4; shares compounds with TRPC6 inhibitor; HEK293 TRPC4/mu-opioid, membrane potential dye fluorescence; stimulated with maximal-effect DAMGO; inhibition, % at 10 µM; hit rate 55% among 2,400; AID 488928;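 active = drop in membrane potential signal beyond 5 SD of the control wells in both duplicate plates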;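 also: TRPC4 counter screen for TRPC6 hits run under conditions tuned for TRPC6 not TRPC4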
TRPC6 inh conf – confirmation of mouse TRPC6 inhibitors. shares compounds with TRPC6 inhibitor. HEK293-TRPC6, membrane potential dye, ACh-evoked depolarization. inhibition, % at 10 µM. hit rate 43% among 3,300;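 active = fluorescence ratio falls more than 5 SD below the full-stimulation control mean, in both duplicate runs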;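 also: integrated fluorescence ratio of peak minus minimum over baseline after agonist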
TRPC6 act confirm – mouse TRPC6 activator confirmation. shares compounds with TRPC6 inhibitor. HEK293-TRPC6 membrane potential dye fluorescence, FDSS. activation, % at 10 µM. hit rate 11% among 2,800;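 active = ratio signal rise beyond 5 SD above unstimulated control wells' mean, seen in both duplicate runs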;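 also: plate controls were buffer EC0 wells for no effect and acetylcholine ECmax response for full effect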
* hit, by the source's call; i = inactive; / = no result given.

SMILES	TRPC4 act	TRPC6 activator	TRPC6 inhibitor	TRPC4 block	TRPC4 PAM	HEK293 MPD ctr-2	HEK293 MPD ctr 2-2	TRPC4/MOR mod	TRPC4 ctr inh 2	TRPC6 inh conf	TRPC6 act confirm	others
CCOc1ccc(-n2c(-c3ccoc3)nc3ccccc3c2=O)cc1	i	i	i	i	i	/	/	/	/	/	/
Nc1c2c(nc3sc4c(c13)CCCC4)CCCC2	i	i	-5.9*	i	i	i	i	-8.0%*	62%*	i	i
CCC1=Nc2cc(C(=O)N3CCC4(CC3)OCCO4)ccc2Sc2ccccc21	i	i	i	i	i	/	/	/	/	/	/
c1cc2c(cc1CN1CCNCC1)OCO2	i	i	i	i	i	/	/	/	/	/	/
COc1cc2c(cc1OC)-c1c(OC)c(OC)cc3c1[C@H](C2)N(C)CC3	i	i	-7.7*	i	i	-412%*	i	-58%*	38%*	45%*	i
Cc1cc(OCC(=O)NC(Cc2ccc(Cl)cc2)C(=O)O)c2c3c(c(=O)oc2c1)CCC3 (centres undefined)	i	i	i	i	i	/	/	/	/	/	/
CN1C(=O)/C(=C\c2ccc(N3CCCCC3)o2)C(=O)NC1=S	i	i	i	i	i	/	/	/	/	/	/
CN1CCN(c2ccc(NC(=O)Oc3ccccc3)cc2)CC1	i	i	i	i	i	/	/	/	/	/	/
O=C1CCCN1CC#CCN1CCCC1	i	i	-5.9*	i	i	i	i	i	i	49%*	/
CCN(CC)c1ccc(N=Cc2c(O)n(Cc3ccco3)c(=O)[nH]c2=O)cc1	i	i	i	i	i	/	/	/	/	/	/
N#Cc1cc(F)c(N2CCNCC2)cc1Cl	i	i	i	i	i	/	/	/	/	/	/
Cc1ccccc1CCNCc1cc2cccc(C)c2[nH]c1=O	i	i	-11*	i	i	/	/	/	/	94%*	i	TRPC4 spec 2=16%*;TRPC4 spec=i;HEK293 MPD ctr 2-1=i;HEK293 MPD ctr-1=0.1%*
C[N+]12CCC(CC1)C(C(O)(c1ccccc1)c1cccs1)C2 (centres undefined)	i	i	-5.7*	i	i	i	i	i	i	55%*	i
CC[n+]1c(SC)ccc2cc(OC)ccc21	i	i	-5.2*	i	i	-206%*	85%*	-30%*	54%*	58%*	i
O=C(NC1CN2CCC1CC2)c1cc(Cl)c([N+](=O)[O-])c2nc[nH]c12 (centres undefined)	i	i	-5.9*	i	i	-218%*	i	-33%*	i	i	i
c1ccc2c(c1)Sc1ccccc1N2CC1CN2CCC1CC2 (centres undefined)	i	i	i	i	i	/	/	/	/	/	/
CC(=O)O[C@]1(c2ccccc2)CCN(C)[C@H]2CCCC[C@@H]21	i	i	i	i	i	/	/	/	/	/	/
Cc1ncc(CN2CCCC(C(=O)c3sccc3C)C2)s1 (centres undefined)	i	i	i	i	i	/	/	/	/	/	/
CN1CCN(c2ccc3c(c2)S(=O)(=O)c2ccccc2C3=O)CC1	i	i	-5.3*	i	i	90%*	i	-52%*	32%*	i	i
CCOC(=O)C(O)(c1ccc(N(CC)C(=O)COc2ccccc2)cc1)C(F)(F)F (centres undefined)	i	i	-5*	i	i	i	i	i	i	i	i
C[n+]1c2ccccc2nc2ccc(NCCO)cc21	i	i	-7.4*	i	i	-114%*	133%*	-36%*	50%*	66%*	i
CC[C@]12C=CCN3CCC4(c5cc(Br)c(OC)cc5N(C)C4[C@@](O)(C(=O)OC)[C@@H]1OC(C)=O)C32 (some centres undefined)	i	i	i	i	i	/	/	/	/	/	/
COc1ccccc1N1CCNCC1	i	i	i	i	i	/	/	/	/	/	/
CCCCCSc1cc(OC)c(CCN)cc1OC	i	i	-6.5*	i	i	i	i	i	59%*	40%*	i
Cc1c(C=C2C(=O)N(C)C(=S)N(C)C2=O)c2ccccc2n1CC(=O)NCC1CCCO1 (centres undefined)	i	i	i	i	i	/	/	/	/	/	/
Clc1cccc(N2CCNCC2)n1	i	i	i	i	i	/	/	/	/	/	/
CC(Cc1ccccc1Sc1ccc(O)cc1)N(C)C (centres undefined)	i	i	-6.6*	i	i	/	/	/	/	i	i	TRPC4 spec 2=41%*;TRPC4 spec=43%*;HEK293 MPD ctr 2-1=i;HEK293 MPD ctr-1=4.2%*
C#CC[N+]1(C)[C@@H]2CC[C@H]1CC(OC(=O)C(CO)c1ccccc1)C2 (some centres undefined)	i	i	-11*	i	i	/	/	/	/	94%*	i	TRPC4 spec 2=i;TRPC4 spec=i;HEK293 MPD ctr 2-1=-21%*;HEK293 MPD ctr-1=i
CN1C(=O)/C(=C/c2ccc(N3CCCCCC3)o2)C(=O)NC1=S	i	19*	i	i	i	472%*	i	50%*	i	i	93%*
